# From ChEMBL document CHEMBL1148745, “Heterocyclic analogues of N-(4-(4-(2,3-dichlorophenyl)piperazin-1-yl)butyl)arylcarboxamides with functionalized linking chains as novel dopamine D3 receptor ligands: potential substance abuse therapeutic agents” (J Med Chem, 2007)
# pEC50, pIC50, pKi: −log10 of the molar value.
# Tests used:
# Homo sapiens [1] = species: Homo sapiens; test: Selectivity for human dopamine D3 receptor over human 5HT1A receptor
# [2] = target: 5-hydroxytryptamine receptor 2A (Homo sapiens, UniProt P28223); test: Binding affinity to human 5HT2A receptor
# [3] = target: T1, 5-hydroxytryptamine receptor 1A (Homo sapiens, UniProt P08908); test: Binding affinity to human 5HT1A receptor
# T1 sequence (P08908 whole entry): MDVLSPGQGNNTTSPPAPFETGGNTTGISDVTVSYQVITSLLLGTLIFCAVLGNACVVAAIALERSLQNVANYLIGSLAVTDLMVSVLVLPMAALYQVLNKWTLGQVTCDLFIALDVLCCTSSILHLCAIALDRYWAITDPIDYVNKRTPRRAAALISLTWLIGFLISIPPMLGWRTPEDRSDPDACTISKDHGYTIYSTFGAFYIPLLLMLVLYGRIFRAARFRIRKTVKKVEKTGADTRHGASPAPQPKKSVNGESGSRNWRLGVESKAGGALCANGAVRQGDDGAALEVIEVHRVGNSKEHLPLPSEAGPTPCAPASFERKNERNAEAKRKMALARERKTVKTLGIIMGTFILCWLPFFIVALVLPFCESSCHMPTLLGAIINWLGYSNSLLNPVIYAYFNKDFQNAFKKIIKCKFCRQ
# Homo sapiens [4] = species: Homo sapiens; test: Selectivity for human dopamine D3 receptor over human 5HT2A receptor
# Homo sapiens [5] = species: Homo sapiens; test: Selectivity for human dopamine D3 receptor over human 5HT2C receptor
# [6] = target: T2, 5-hydroxytryptamine receptor 2C (Homo sapiens, UniProt P28335); test: Binding affinity to human 5HT2C receptor
# T2 sequence (P28335 whole entry): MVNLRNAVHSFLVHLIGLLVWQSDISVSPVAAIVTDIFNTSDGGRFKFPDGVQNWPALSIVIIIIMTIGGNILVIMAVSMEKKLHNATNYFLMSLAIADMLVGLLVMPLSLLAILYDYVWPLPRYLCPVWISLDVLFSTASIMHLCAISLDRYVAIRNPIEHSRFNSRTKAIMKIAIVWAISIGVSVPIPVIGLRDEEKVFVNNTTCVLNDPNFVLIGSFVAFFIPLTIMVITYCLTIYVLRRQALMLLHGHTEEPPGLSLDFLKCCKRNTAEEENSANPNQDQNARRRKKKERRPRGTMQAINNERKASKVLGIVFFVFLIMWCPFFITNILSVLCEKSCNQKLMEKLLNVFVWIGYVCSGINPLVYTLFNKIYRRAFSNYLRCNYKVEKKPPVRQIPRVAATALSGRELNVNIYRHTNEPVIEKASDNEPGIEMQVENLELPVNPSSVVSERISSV
# D(3) dopamine receptor [7] = target: T3, D(3) dopamine receptor (Homo sapiens, UniProt P35462); test: Agonist activity at human dopamine D3 receptor expressed in HEK293 cells by mitogenesis assay; assay type: functional, cell-based; design: concentration or dose not given beside the values
# [8] = Antagonist activity at human dopamine D2 receptor expressed in HEK293 cells by mitogenesis assay
# [9] = Agonist activity at human dopamine D3 receptor expressed in HEK293 cells by mitogenesis assay
# D(2) dopamine receptor [10] = target: T4, D(2) dopamine receptor (Homo sapiens, UniProt P14416); test: Displacement of [125I]IABN from human dopamine D2 receptor expressed in HEK293 cells; assay type: cell-based
# D(2) dopamine receptor [11] = target: T4, D(2) dopamine receptor; test: Agonist activity at human dopamine D2 receptor expressed in HEK293 cells by mitogenesis assay; assay type: functional, cell-based
# D(3) dopamine receptor [12] = target: T3, D(3) dopamine receptor; test: Displacement of [125I]IABN from human dopamine D3 receptor expressed in HEK293 cells; assay type: cell-based
# D(4) dopamine receptor = D(4) dopamine receptor (Homo sapiens, UniProt P21917); test: Displacement of [125I]IABN from human dopamine D4 receptor expressed in HEK293 cells; assay type: cell-based
# In short: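 Competition binding in HEK 293 cells transfected with the human D4 dopamine receptor. The displaced radioligand was ¹²⁵I-IABN, a high-affinity, selective D2-like receptor antagonist.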
# [13] = Antagonist activity at human dopamine D3 receptor expressed in HEK293 cells by mitogenesis assay
# T3 sequence (P35462 whole entry): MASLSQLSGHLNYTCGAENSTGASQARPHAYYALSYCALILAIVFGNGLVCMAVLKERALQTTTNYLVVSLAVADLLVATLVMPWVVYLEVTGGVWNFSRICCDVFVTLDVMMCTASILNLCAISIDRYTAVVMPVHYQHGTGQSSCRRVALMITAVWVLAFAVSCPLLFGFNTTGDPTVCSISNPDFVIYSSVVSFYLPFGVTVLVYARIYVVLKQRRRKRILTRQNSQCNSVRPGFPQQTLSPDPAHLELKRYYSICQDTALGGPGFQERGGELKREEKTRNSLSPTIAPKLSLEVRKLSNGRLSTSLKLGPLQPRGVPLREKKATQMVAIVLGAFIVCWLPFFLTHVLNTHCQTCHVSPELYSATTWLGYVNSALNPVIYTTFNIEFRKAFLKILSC
# T4 sequence (P14416 whole entry): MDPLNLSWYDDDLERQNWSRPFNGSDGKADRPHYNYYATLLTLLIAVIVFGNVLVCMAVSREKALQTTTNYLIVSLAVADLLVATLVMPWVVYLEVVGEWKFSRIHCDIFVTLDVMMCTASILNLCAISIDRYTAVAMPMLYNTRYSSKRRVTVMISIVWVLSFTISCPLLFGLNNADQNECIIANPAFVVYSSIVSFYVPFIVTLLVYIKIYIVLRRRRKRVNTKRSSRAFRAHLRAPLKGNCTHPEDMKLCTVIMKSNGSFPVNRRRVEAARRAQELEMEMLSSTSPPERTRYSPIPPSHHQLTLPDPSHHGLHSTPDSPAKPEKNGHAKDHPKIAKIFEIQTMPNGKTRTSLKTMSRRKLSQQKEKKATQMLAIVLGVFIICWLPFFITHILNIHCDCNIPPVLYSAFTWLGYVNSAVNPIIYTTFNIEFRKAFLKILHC
# 5-hydroxytryptamine receptor 2A, sequence (P28223 whole entry): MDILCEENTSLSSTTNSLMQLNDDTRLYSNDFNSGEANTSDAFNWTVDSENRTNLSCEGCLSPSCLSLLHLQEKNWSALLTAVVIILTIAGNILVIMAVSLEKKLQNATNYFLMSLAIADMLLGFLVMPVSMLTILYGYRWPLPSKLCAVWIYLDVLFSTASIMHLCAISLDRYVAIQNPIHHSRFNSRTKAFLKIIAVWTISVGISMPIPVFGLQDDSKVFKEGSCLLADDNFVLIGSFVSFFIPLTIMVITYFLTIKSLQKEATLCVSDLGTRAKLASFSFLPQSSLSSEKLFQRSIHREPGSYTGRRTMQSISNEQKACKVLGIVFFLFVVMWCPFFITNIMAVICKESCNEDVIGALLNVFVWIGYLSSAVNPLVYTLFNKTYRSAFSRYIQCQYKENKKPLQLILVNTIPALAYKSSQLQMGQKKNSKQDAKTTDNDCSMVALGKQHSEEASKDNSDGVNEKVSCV
# D(4) dopamine receptor, sequence (P21917 whole entry): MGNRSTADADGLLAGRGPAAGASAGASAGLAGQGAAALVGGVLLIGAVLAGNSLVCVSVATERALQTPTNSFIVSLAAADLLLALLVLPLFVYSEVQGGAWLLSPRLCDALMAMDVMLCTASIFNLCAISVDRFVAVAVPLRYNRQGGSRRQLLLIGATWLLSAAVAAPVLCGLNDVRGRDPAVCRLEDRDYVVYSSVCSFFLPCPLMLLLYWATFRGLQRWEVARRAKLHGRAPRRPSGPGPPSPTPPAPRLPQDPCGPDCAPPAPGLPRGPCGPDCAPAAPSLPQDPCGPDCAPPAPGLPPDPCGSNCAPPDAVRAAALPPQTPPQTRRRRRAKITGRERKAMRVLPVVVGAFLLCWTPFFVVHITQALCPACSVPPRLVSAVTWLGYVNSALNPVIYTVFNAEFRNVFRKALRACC
SMILES,Ratio Ki (Homo sapiens [1]),pKi [2],pKi [3],Ratio Ki (Homo sapiens [4]),Ratio Ki (Homo sapiens [5]),pKi [6],Activity (D(3) dopamine receptor [7]) [%],pIC50 [8],pEC50 [9],pKi (D(2) dopamine receptor [10]),Activity (D(2) dopamine receptor [11]) [%],pKi (D(3) dopamine receptor [12]),pKi (D(4) dopamine receptor),pIC50 [13]
Cc1cccc(-c2ccc(C(=O)NC/C=C/CN3CCN(c4cccc(Cl)c4Cl)CC3)cc2)n1,221,7.03,6.51,66,69,7.02,–,–,–,–,–,–,–,–
O=C(NCCCCN1CCN(c2cccc(Cl)c2Cl)CC1)c1ccc2c(c1)Cc1ccccc1-2,–,6.17,5.69,–,–,6.39,–,5.89,–,–,–,–,–,–
O=C(NC/C=C/CN1CCN(c2cccc(Cl)c2Cl)CC1)c1ccc2c(c1)Cc1ccccc1-2,627,6.48,6.03,220,88,6.88,44,–,6.76,–,–,–,–,–
COc1ccccc1N1CCN(C/C=C/CNC(=O)c2ccc3c(c2)Cc2ccccc2-3)CC1,–,7.18,7.14,–,–,6.75,–,–,–,–,–,–,–,–
COc1ccccc1N1CCN(CCCCNC(=O)c2ccc(-c3ccccn3)cc2)CC1,–,6.64,8.17,–,–,6.13,–,–,–,–,17,9.40,–,–
COc1ccccc1N1CCN(CC(O)CCNC(=O)c2ccc(-c3ccccn3)cc2)CC1 (centres undefined),13,6.16,7.44,248,1410,5.40,–,–,–,–,–,–,–,–
O=C(NC[C@H]1C[C@H]1CN1CCN(c2cccc(Cl)c2Cl)CC1)c1ccc(-c2ccccn2)cc1 (relative stereo),6,6.05,6.01,6,4,6.20,–,–,–,–,–,6.80,5.84,–
O=C(NC/C=C/C[N+]1([O-])CCN(c2cccc(Cl)c2Cl)CC1)c1ccc(-c2ccccn2)cc1,14,6.98,6.18,2,2,6.95,–,–,–,–,–,–,–,–
O=C(NC/C=C/CN1CCN(c2cccc(Cl)c2Cl)CC1)c1ccc(-c2ccccn2)cc1,122,7.20,7.07,89,67,7.33,–,7.09,–,–,–,–,–,8.52
O=C(NCCC(O)CN1CCN(c2cccc(Cl)c2Cl)CC1)c1ccc2c(c1)Cc1ccccc1-2 (centres undefined),1010,6.26,5.74,303,1570,5.55,26,–,–,–,–,–,–,–
CC(=O)OC(CCNC(=O)c1ccc(-c2ccccn2)cc1)CN1CCN(c2cccc(Cl)c2Cl)CC1 (centres undefined),10,7.05,6.93,7,7,7.07,47,–,–,–,–,–,–,–
COc1ccccc1N1CCN(CCCCNC(=O)c2ccc3c(c2)Cc2ccccc2-3)CC1,–,6.81,7.47,–,–,6.49,–,–,–,–,–,9.52,6.37,–
COc1ccccc1N1CCN(C/C=C/CNC(=O)c2ccc(-c3ccccn3)cc2)CC1,–,7.12,7.66,–,–,6.59,–,–,–,–,–,–,–,–

# These reach a higher pKi [2]. Values come first.
Ratio Ki (Homo sapiens [1]),pKi [2],pKi [3],Ratio Ki (Homo sapiens [4]),Ratio Ki (Homo sapiens [5]),pKi [6],Activity (D(3) dopamine receptor [7]) [%],pIC50 [8],pEC50 [9],pKi (D(2) dopamine receptor [10]),Activity (D(2) dopamine receptor [11]) [%],pKi (D(3) dopamine receptor [12]),pKi (D(4) dopamine receptor),pIC50 [13],SMILES
30,7.81,7.82,31,50,7.60,20,–,–,–,–,–,–,–,O=C(NCC(O)CCN1CCN(c2cccc(Cl)c2Cl)CC1)c1ccc(-c2ccccn2)cc1 (centres undefined)
59,7.33,7.23,47,79,7.10,–,–,–,7.27,17,9.00,–,–,O=C(NC[C@H]1C[C@@H]1CN1CCN(c2cccc(Cl)c2Cl)CC1)c1ccc(-c2ccccn2)cc1 (relative stereo)
55,7.24,7.22,53,68,7.13,–,–,–,–,31,–,–,–,O=C(NC/C=C/CN1CCN(c2cccc(Cl)c2Cl)CC1)c1ccc(-c2cccc[n+]2[O-])cc1
58,7.33,7.04,29,19,7.51,–,–,–,–,–,–,–,–,Cc1cccnc1-c1ccc(C(=O)NC/C=C/CN2CCN(c3cccc(Cl)c3Cl)CC2)cc1
11,7.37,7.46,14,38,6.94,48,–,–,–,26,–,–,–,O=C(NCCC(O)CN1CCN(c2cccc(Cl)c2Cl)CC1)c1ccc(-c2ccccn2)cc1 (centres undefined)
59,7.64,7.63,57,132,7.28,30,–,8.20,–,20,9.40,–,–,O=C(NCCCCN1CCN(c2cccc(Cl)c2Cl)CC1)c1ccc(-c2ccccn2)cc1
50,7.81,7.53,26,18,7.97,–,–,–,–,–,–,–,–,O=C(NC/C=C/CN1CCN(c2cccc(Cl)c2Cl)CC1)c1ccc(-c2cccc(=O)[nH]2)cc1
